Test [1] concerns the target Serine/threonine-protein kinase mTOR (Homo sapiens) (UniProt P42345). Description: Inhibition of mTOR signaling pathway (unknown origin) in sub-genomic replicon 2A cells assessed as reduction in ratio of viral NS3 to cellular GAPDH protein level at 10 uM after 72 hrs by Western blot analysis. The gist of the method: (§1)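 SGR2a (genotype 2a) or GS5 (genotype 1b) replicon cells were treated for 72 h, either at a single 10 μM dose or at increasing concentrations. Extracted proteins were blotted for NS3 and GAPDH, and blots plus repeats were quantified densitometrically as NS3:GAPDH ratio versus DMSO control (100%).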

Test [2] shares this target. The test is described as follows: Inhibition of mTOR signaling pathway in human Huh7.5 cells infected with FLAG-tagged HCV genotype 2a JFH-1 assessed as reduction in ratio of viral NS3 to cellular GAPDH protein level up to 50 uM after 72 hrs by Western blot analysis. Type of test: cell-based. The gist of the method:
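Huh7.5 cells were infected with genotype 2a JFH1-FLAG and co-treated at up to 50 μM for 72 h. NS3 and GAPDH were read by Western blot, and the NS3:GAPDH ratio was expressed relative to DMSO-treated cells.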

Test [3] has the same target. The test is described as follows: Inhibition of mTOR signaling pathway in human GS5 cells infected with HCV genotype 1b assessed as reduction in ratio of viral NS3 to cellular GAPDH protein level at 10 uM after 72 hrs by Western blot analysis. Type of test: cell-based. Put shortly:
as §1
For orientation: Immunoblotting shows a protein as a band on a membrane.

A further test concerns MDA-MB-231. The test is described as follows: Inhibition of estradiol-induced proliferation in human MDA-MB-231 cells after 72 hrs by Cell-titer-Glo assay. The conditions noted are these: MDA-MB-231, 72 h. The test is classed as functional, cell-based.
The next test concerns Ishikawa. The test is described as follows: Inhibition of estradiol-induced proliferation in human Ishikawa cells after 72 hrs by Cell-titer-Glo assay. Type of test: functional, cell-based.
In a further test the test system is MCF7. The test is described as follows: Inhibition of estradiol-induced proliferation in human MCF7 cells after 72 hrs by Cell-titer-Glo assay. The test is classed as functional, cell-based. The conditions noted are these: MCF7, 72 h.
In test [4] the target is Serine/threonine-protein kinase mTOR (Homo sapiens) (UniProt P42345). Description: Inhibition of mTOR signaling pathway (unknown origin) in sub-genomic replicon 2A cells assessed as reduction in ratio of viral NS3 to cellular GAPDH protein level at 0.5 to 1 uM after 72 hrs by Western blot analysis relative to control. Put shortly:
as §1

Test [5] concerns Hepatitis C virus. The test is described as follows: Antiviral activity against HCV genotype 2a infected in human Huh7.5 cells electroporated with viral RNA assessed as […] reduction in ratio of viral NS3 to cellular GAPDH protein level up to 50 uM after 72 hrs by Western blot analysis. The conditions noted are these: Hepacivirus hominis.
Test [6] has as its target Serine/threonine-protein kinase mTOR (Homo sapiens) (UniProt P42345). Description: Inhibition of mTOR signaling pathway (unknown origin) in human GS5 cells infected with HCV genotype 1b assessed as reduction in ratio of viral NS3 to cellular GAPDH protein level at 0.5 to 1 uM after 72 hrs by Western blot analysis relative to control. Type of test: cell-based. The gist of the method:
as §1

Test [7] shares this target. The test is described as follows: Inhibition of mTOR signaling pathway (unknown origin) in sub-genomic replicon 2A cells assessed as reduction in ratio of viral NS3 to cellular GAPDH protein level at 5 uM after 72 hrs by Western blot analysis relative to control. The gist of the method: as §1
Background: A replicon is a self-replicating genome or part of one, used to study replication in cells.

Test [8] has the same target. Description: Inhibition of mTOR signaling pathway (unknown origin) in human GS5 cells infected with HCV genotype 1b assessed as reduction in ratio of viral NS3 to cellular GAPDH protein level at 5 uM after 72 hrs by Western blot analysis relative to control. Type of test: cell-based. Put shortly: as §1
Test [9] shares this target. Description: Inhibition of mTOR signaling pathway (unknown origin) in sub-genomic replicon 2A cells assessed as reduction in ratio of phosphorylated rps6 protein level to rps6 protein level at 0.5 to 10 uM after 72 hrs by Western blot analysis relative to control. Put shortly: (§2)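 SGR2a replicon cells were incubated with increasing compound concentrations for 72 h. Western blots were run for total rps6, phospho-rps6, phospho-S6K1 and GAPDH, and blots plus repeats were quantified as p-rps6 relative to GAPDH or to total rps6.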

The target is the same in test [10]. The test is described as follows: Inhibition of mTOR signaling pathway in human Huh7.5 cells assessed as reduction in rps6 protein levels at 0.5 to 10 uM after 72 hrs by Western blot analysis. The test is classed as cell-based. The gist of the method:
(§3)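 Naïve, HCV-free Huh7.5 cells were incubated with increasing compound concentrations. Western blot analysis covered phospho-rps6, total rps6, S6K1 and actin.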

Test [11] shares this target. The test is described as follows: Inhibition of mTOR signaling pathway (unknown origin) in sub-genomic replicon 2A cells assessed as reduction in ratio of phosphorylated S6K1 protein level at 0.1 uM after 72 hrs by Western blot analysis. Put shortly: as §2
Test [12] deals with Hepatitis C virus. Description: Antiviral activity against HCV genotype 2a infected in human Huh7.5 cells assessed as reduction in viral RNA level at 0.1 to 10 uM after 72 hrs by qPCR analysis. The test is classed as functional, organism-based. The conditions noted are these: Hepacivirus hominis. In general terms: Quantitative PCR measures a nucleic acid by following its amplification.

Test [13] concerns the target Serine/threonine-protein kinase mTOR (Homo sapiens) (UniProt P42345). The test is described as follows: Inhibition of mTOR signaling pathway in human Huh7.5 cells assessed as reduction in S6K1 levels at 0.5 to 10 uM after 72 hrs by Western blot analysis. Type of test: cell-based. Put shortly: as §3
Test [14] has as its system Hepatitis C virus. The test is described as follows: Antiviral activity against HCV genotype 1b infected in human GS5 cells assessed as reduction in viral RNA level at 0.1 to 10 uM after 72 hrs by qPCR analysis. The test is classed as functional, organism-based. Conditions: Hepacivirus hominis. The gist of the method:
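GS5 genotype 1b replicon cells were treated for 72 h across 0.1–10 μM. Total RNA was extracted, and HCV RNA and GAPDH mRNA were quantified by qPCR with HCV-specific primers.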

The target of test [15] is Serine/threonine-protein kinase mTOR (Homo sapiens) (UniProt P42345). The test is described as follows: Inhibition of mTOR signaling pathway (unknown origin) in sub-genomic replicon 2A cells assessed as reduction in ratio of phosphorylated rps6 protein level to rps6 protein level after 72 hrs by Western blot analysis. Put shortly:
as §2

≈ marks a conversion by molar mass, not a printed value. Calls of active or inactive are those of the source. The rule behind the calls is not given here.

By inhibition is commonly meant the share of the control response that was lost under treatment. Broadly, the IC50 is the midpoint of a concentration-inhibition curve. Low values mean greater potency in that assay, high ones weaker potency in that assay.

Consider `COc1cc(OC)c(C(=O)C#Cc2cc(OC)c(OC)c(OC)c2)c(O)c1C`, for which the inhibition entry in [1], in test [2] and in test [3] was “Active” each time.
`COc1ccc(-c2oc3c(Br)cc(Br)cc3c(=O)c2O)cc1OC`: in test [2], the inhibition entry is “inactive”.
As for `COc1cc(-c2oc3c(Br)cc(Br)cc3c(=O)c2O)cc(OC)c1OC`, the inhibition entry in test [2] is “inactive”.
On to `COc1cc(-c2oc3c([N+](=O)[O-])cc(C)cc3c(=O)c2O)cc(OC)c1OC`, for which the inhibition entry in [2] is “inactive”.
Turning to `COc1ccc(-c2oc3c(Cl)cc(Cl)cc3c(=O)c2O)cc1OC`, the concentration for half-maximal inhibition (IC50) in the test on MDA-MB-231, with Ishikawa and in the test on MCF7 was more than 36.7 µg/mL in each case. Also, in test [2], the inhibition entry is “inactive”.
Consider `COc1ccc(C#CC(=O)c2cc(Cl)cc(Cl)c2O)cc1OC`, for which the inhibition entry in test [4] and in test [6] was “inactive” each time. For the same molecule, the inhibition result in test [1], in test [7], in [2], in [8] and in test [3] was “Active” each time. In addition, in the test with Hepatitis C virus [5], the outcome was inactive. Also, the IC50 in the test on MDA-MB-231 came to 1.98 µg/mL (≈ 5.64 µM); in the test on Ishikawa, 5.85 µg/mL (≈ 16.7 µM); in the test with MCF7, 3.3 µg/mL (≈ 9.4 µM).
Regarding `COc1ccc(C#CC(=O)c2cc(C)cc([N+](=O)[O-])c2O)cc1OC`, the inhibition result in [1], in test [2] and in test [3] was “Active” each time. Also, the outcome with Hepatitis C virus [5] was inactive. For the same molecule, the values for the IC50 in the test with MDA-MB-231, with Ishikawa and in the test on MCF7 were 0.99 µg/mL (≈ 2.9 µM), 1.43 µg/mL (≈ 4.19 µM) and 2.24 µg/mL (≈ 6.56 µM), respectively.
With `COc1ccc(-c2oc3c([N+](=O)[O-])cc(C)cc3c(=O)c2O)cc1OC`, the 50% inhibitory concentration (IC50) with MDA-MB-231, in the test on Ishikawa and in the test with MCF7 was more than 35.7 µg/mL each time. In addition, the inhibition entry in test [2] was “inactive”.
For the molecule `COc1ccc(C#CC(=O)c2cc(Br)cc(Br)c2O)cc1OC`, the inhibition entry in [4] and in test [6] was “inactive” throughout. The inhibition entry in [1], in test [10], in [11], in test [13], in test [2] and in [3] was “Active” throughout. For the same molecule, the inhibition in test [9], in test [7] and in test [8] was 50% in each case. Besides, the result in the test with Hepatitis C virus [12] was Active. The result with Hepatitis C virus [5] was inactive.
Consider `COc1cc(-c2cc(=O)c3cc(Cl)cc(Cl)c3o2)cc(OC)c1OC`, for which, in [2], the inhibition result was “inactive”.
Regarding `COc1cc(O)c(C(=O)C#Cc2cc(OC)c(OC)c(OC)c2)c(OC)c1`, the inhibition result in [4] and in test [6] was “inactive” each time. The inhibition entry in [1], in test [15], in test [2] and in test [3] was “Active” in each case. The outcome with Hepatitis C virus [14] and in the test with Hepatitis C virus [5] was inactive. Besides, the outcome in the test with Hepatitis C virus [12] was Active. Also, the inhibition in test [7] and in test [8] was 50% throughout.
Consider `COc1cc(C#CC(=O)c2cc(Cl)cc(Cl)c2O)cc(OC)c1OC`, for which the inhibition result in test [1], in test [2] and in [3] was “Active” throughout.
On to `COc1ccc(-c2cc(=O)c3cc(Br)cc(Br)c3o2)cc1OC`, for which the inhibition entry in test [2] was “inactive”.
For the molecule `COc1cc(-c2cc(=O)c3cc(C)cc([N+](=O)[O-])c3o2)cc(OC)c1OC`, the inhibition entry in test [2] is “inactive”.
Take `Cl.O=C(c1ccc(OCCN2CCCCC2)cc1)c1c(-c2ccc(O)cc2)sc2cc(O)ccc12` [RALOXIFENE HYDROCHLORIDE]: the concentration for half-maximal inhibition (IC50) in the test with MDA-MB-231 turned out to be 11.2 µg/mL; in the test with Ishikawa, 10.5 µg/mL; with MCF7 it was 0.98 µg/mL.
`COc1ccc(-c2cc(=O)c3cc(C)cc([N+](=O)[O-])c3o2)cc1OC`: the inhibition entry in test [2] is “inactive”.
`CC/C(=C(\c1ccc(O)cc1)c1ccc(OCCN(C)C)cc1)c1ccccc1` [AFIMOXIFENE] displayed an IC50 with MCF7 of 0.95 µg/mL (≈ 2.45 µM).
`COc1cc(-c2oc3c(Cl)cc(Cl)cc3c(=O)c2O)cc(OC)c1OC`: the inhibition result in [2] is “inactive”.
As for `CCCCCc1c(OC)cc(OC)c(C(=O)C#Cc2cc(OC)c(OC)c(OC)c2)c1O`, the inhibition entry in [1] and in test [3] was “Active” throughout. In addition, the inhibition result in [2] is “inactive”.

These data come from ChEMBL document CHEMBL4177560, “Functional evaluation of synthetic flavonoids and chalcones for potential antiviral and anticancer properties” (Bioorg Med Chem Lett, 2017).
